# Key:
# DNA gyrase = DNA gyrase (Escherichia coli, UniProt P0AES4+P0AES6); assay: Compound evaluated in vitro for the ability to inhibit gyrase.; format: protein-complex assay; settings: read-out: I50 (converted)
# Method in brief: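 DNA gyrase isolated from Escherichia coli H560 cells; inhibition given as I50.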
# [1] = Compound evaluated in vitro against five gram-positive bacterial strains and geometric means of the minimum inhibitory concentrations (MIC) reported.; format: functional; set-up: unit not given here
# Method in brief: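 Geometric mean MIC across five Gram-positive strains, taken as antilog of the averaged log MIC values.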
# [2] = Compound evaluated in vitro against five gram-negative bacterial strains and geometric means of the minimum inhibitory concentrations (MIC) reported.; format: functional; set-up: unit not given here
# Method in brief: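 Geometric mean MIC across five Gram-negative strains (E. coli H560, E. coli Vogel, Enterobacter cloacae MA 2646, Klebsiella pneumoniae MGH-2, Proteus rettgeri M1771). Mean taken as antilog of the averaged log MIC values.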
# Streptococcus pneumoniae [3] = assay: In vivo protection against gram-positive Streptococcus pneumonia (SV-1) in mouse after oral administration.; format: functional; settings: read-out: PD50
# Streptococcus pneumoniae [4] = assay: In vivo protection against gram-positive Streptococcus pneumonia (SV-1) in mouse after subcutaneous administration; format: functional; settings: sc, read-out: PD50
# Escherichia coli [5] = assay: In vivo protection against gram-negative Escherichia coli vogel in mouse after oral administration.; settings: read-out: PD50
# Escherichia coli [6] = assay: In vivo protection against gram-negative Escherichia coli vogel in mouse after subcutaneous administration; settings: sc, read-out: PD50
smiles,measurement,setting,value
O=C(O)c1cn(C2CC2)c2cc(N3CC4CCC3CN4)c(F)cc2c1=O (configuration not stated),IC50,DNA gyrase,4.2 µM
same,MIC,[1],0.1
same,MIC,[2],0.08
same,ED50,Streptococcus pneumoniae [3],> 100 mg/kg
same,ED50,Streptococcus pneumoniae [4],24 mg/kg
same,ED50,Escherichia coli [5],5.5 mg/kg
same,ED50,Escherichia coli [6],0.7 mg/kg

# Reference: ChEMBL document CHEMBL1125245, “Quinolone antibacterials: preparation and activity of bridged bicyclic analogues of the C7-piperazine” (J Med Chem, 1991)
